Paper PMC5598375 (Toxicology Reports, 2014)
“Also recorded” adds a separate entry of the source.

How the values were obtained:
[1] = test system: somatic cells of Drosophila; settings: PP-IX 69 mM, 24 h after administration, with 0.5 mM N-nitroso-N-ethylurea (ENU); cited from earlier work
[2] = test system: 48 h-larvae mwh +/+ flr^3; assay: Wing spot test; type: in vivo, Drosophila melanogaster; settings: for Total spots, statistical diagnosis / Small single spots (1-2 cells), statistical diagnosis: m = 2; for Total spots, statistical diagnosis / Large single spots (>cells), statistical diagnosis / Small single spots (1-2 cells), statistical diagnosis: vs negative control; for Large single spots (>cells), statistical diagnosis: m = 5
Outline: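 Crosses: mwh/mwh females × flr3/TM3,Bds males mated 2 h, eggs laid over 2 h. 48 h larvae were collected on 20% sucrose, washed in 24 ± 1 °C water, held 24 h in the dark on filter paper with PP-IX (0–69 mM in 5% sucrose), then fed CrO3 (0.025–2.5 mM) in instant medium, in triplicate. Non-Ser wings were scored at 40× for small (1–2 cells), large and twin spots. Frei–Würgler one-sided test, α=β=0.05, m multiplication factor.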

[3] = test system: 48 h-old mwh +/+ flr^3 larvae; assay: Wing spot test, PP-IX pretreatment then 20 Gy gamma rays; type: in vivo, Drosophila melanogaster; settings: for Large single spots (>cells) per wing / Large single spots (>cells), number of spots / Small single spots (1-2 cells) per wing / Small single spots (1-2 cells), number of spots / Total spots per wing / Total spots, number of spots / Twin spots per wing / Twin spots, number of spots: 80 wings; for Small single spots (1-2 cells), statistical diagnosis / Total spots, statistical diagnosis: m = 2
Outline: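 48 h-old mwh/flr3 larvae were pretreated 24 h in the dark on filter paper with PP-IX (0, 0.69, 6.9, 69 mM in 5% sucrose). Each group was then split: one half received 20 Gy from a Co-60 source (dose rate up to 1259.44 Gy/h), the other stayed unirradiated. Larvae were reared on hydrated instant medium to eclosion. Wing spots were scored by SMART and analysed by Frei–Würgler statistics, m multiplication factor.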

Drosophila strain = settings: chronic treatment, cited from earlier work
[4] = test system: 48 h-old mwh+/+flr^3 larvae; assay: Toxicity test; type: in vivo, Drosophila melanogaster; settings: for % of non-viable larvae / No. of viable larvae ± SEM: 500 larvae
48 h-larvae mwh+/+flr^3 = assay: Wing spot test; type: in vivo, Drosophila melanogaster; settings: CrO3 0.025–2.5 mM
rats of the CF1 strain = settings: cited from earlier work
[5] = PP-IX 0.69 mM 24 h pretreatment alone, 120 wings
[6] = PP-IX 6.9 mM 24 h pretreatment alone, 120 wings
[7] = PP-IX 69 mM 24 h pretreatment alone, 160 wings
[8] = PP-IX 0.69 mM 24 h pretreatment + 20 Gy gamma rays
[9] = PP-IX 0.69 mM + 20 Gy gamma rays
[10] = PP-IX 6.9 mM 24 h pretreatment + 20 Gy gamma rays
[11] = PP-IX 6.9 mM + 20 Gy gamma rays
[12] = PP-IX 69 mM 24 h pretreatment + 20 Gy gamma rays
[13] = PP-IX 69 mM + 20 Gy gamma rays, m = 5

Large single spots (>cells) per wing [2, 5]: 0.05 spots per wing | Large single spots (>cells), number of spots [2, 5]: 6 | Small single spots (1-2 cells) per wing [2, 5]: 0.33 spots per wing | Small single spots (1-2 cells), number of spots [2, 5]: 40 | Total spots per wing [2, 5]: 0.41 spots per wing | Total spots, number of spots [2, 5]: 49 | Twin spots per wing [2, 5]: 0.03 spots per wing | Twin spots, number of spots [2, 5]: 3 | Total spots, statistical diagnosis ([2]; PP-IX 0.69 mM alone): − | Large single spots (>cells), statistical diagnosis ([2]; PP-IX 0.69 mM alone): − | Large single spots (>cells) per wing [2, 6]: 0.05 spots per wing | Large single spots (>cells), number of spots [2, 6]: 6 | Small single spots (1-2 cells) per wing [2, 6]: 0.23 spots per wing | Small single spots (1-2 cells), number of spots [2, 6]: 28 | Total spots per wing [2, 6]: 0.28 spots per wing | Total spots, number of spots [2, 6]: 34 | Twin spots per wing [2, 6]: 0 spots per wing | Twin spots, number of spots [2, 6]: (0) | Small single spots (1-2 cells), statistical diagnosis ([2]; PP-IX 6.9 mM alone): − | Total spots, statistical diagnosis ([2]; PP-IX 6.9 mM alone): − | Large single spots (>cells), statistical diagnosis ([2]; PP-IX 6.9 mM alone): − | Large single spots (>cells) per wing [2, 7]: 0.14 spots per wing | Large single spots (>cells), number of spots [2, 7]: 23 | Small single spots (1-2 cells) per wing [2, 7]: 0.51 spots per wing | Small single spots (1-2 cells), number of spots [2, 7]: 81 | Total spots per wing [2, 7]: 0.66 spots per wing | Total spots, number of spots [2, 7]: 106 | Twin spots per wing [2, 7]: 0.01 spots per wing | Twin spots, number of spots [2, 7]: 2 | Effect of PP-IX alone on basal mutation frequency ([2]; PP-IX 69 mM alone): doubled the basal mutation frequency | Small single spots (1-2 cells), statistical diagnosis ([2]; PP-IX 69 mM alone): + | Total spots, statistical diagnosis ([2]; PP-IX 69 mM alone): + | Large single spots (>cells), statistical diagnosis ([2]; PP-IX 69 mM alone): −
Structure (SMILES): C=CC1=C(C)c2cc3[nH]c(cc4nc(cc5[nH]c(cc1n2)c(C)c5CCC(=O)O)C(CCC(=O)O)=C4C)c(C)c3C=C [PP-IX, Protoporphyrin-IX]
Mutagenicity in combination with ENU [1]: mutagenic | Mutagenicity of PP-IX alone ([2]; PP-IX 69 mM, damage comparable with 0.25 mM of CrO3): mutagenic | Induction of genetic damage by PP-IX alone ([2]; PP-IX 0.69 and 6.9 mM): did not induce genetic damage | Large single spots (>cells) per wing [3, 8]: 1.16 spots per wing | Large single spots (>cells), number of spots [3, 8]: 93 | Small single spots (1-2 cells) per wing [3, 8]: 0.82 spots per wing | Small single spots (1-2 cells), number of spots [3, 8]: 66 | Total spots per wing [3, 8]: 2.07 spots per wing | Total spots, number of spots [3, 8]: 166 | Twin spots per wing [3, 8]: 0.08 spots per wing | Twin spots, number of spots [3, 8]: 7 | Small single spots (1-2 cells), statistical diagnosis [3, 9]: − | Total spots, statistical diagnosis [3, 9]: − | Twin spots, statistical diagnosis ([3]; PP-IX 0.69 mM + 20 Gy gamma rays, m = 5): − | Large single spots (>cells) per wing [3, 10]: 1.84 spots per wing | Large single spots (>cells), number of spots [3, 10]: 147 | Small single spots (1-2 cells) per wing [3, 10]: 0.69 spots per wing | Small single spots (1-2 cells), number of spots [3, 10]: 55 | Total spots per wing [3, 10]: 2.67 spots per wing | Total spots, number of spots [3, 10]: 214 | Twin spots per wing [3, 10]: 0.15 spots per wing | Twin spots, number of spots [3, 10]: 12 | Small single spots (1-2 cells), statistical diagnosis [3, 11]: − | Total spots, statistical diagnosis [3, 11]: − | Twin spots, statistical diagnosis ([3]; PP-IX 6.9 mM + 20 Gy gamma rays, m = 5): − | Large single spots (>cells) per wing [3, 12]: 1.52 spots per wing | Large single spots (>cells), number of spots [3, 12]: 122 | Small single spots (1-2 cells) per wing [3, 12]: 1.16 spots per wing | Small single spots (1-2 cells), number of spots [3, 12]: 93 | Total spots per wing [3, 12]: 2.76 spots per wing | Total spots, number of spots [3, 12]: 221 | Twin spots per wing [3, 12]: 0.07 spots per wing | Twin spots, number of spots [3, 12]: 6 | Small single spots (1-2 cells), statistical diagnosis ([3]; PP-IX 69 mM + 20 Gy gamma rays): − | Total spots, statistical diagnosis ([3]; PP-IX 69 mM + 20 Gy gamma rays): − | Large single spots (>cells), statistical diagnosis [3, 13]: − | Twin spots, statistical diagnosis [3, 13]: − | Effect on damage induced by gamma rays ([3]; PP-IX all tested concentrations, 20 Gy): no effect; also recorded: Absence of an inhibitor effect | Half life, Sod deficient strain (Drosophila strain; Sod deficient strain): half life was reduced | Lifespan, wild strain (Drosophila strain; wild Drosophila strain): prolong the lifespan | % of non-viable larvae ([4]; PP-IX 0.69 mM): 21% | No. of viable larvae ± SEM ([4]; PP-IX 0.69 mM): 394 ± 1.7 | % of non-viable larvae ([4]; PP-IX 6.9 mM): 11% | No. of viable larvae ± SEM ([4]; PP-IX 6.9 mM): 447 ± 0.6 | Reduction of toxicity compared to control ([4]; PP-IX 6.9 mM, not significantly): 5% | % of non-viable larvae ([4]; PP-IX 69 mM): 26% | No. of viable larvae ± SEM ([4]; PP-IX 69 mM): 368 ± 0.5 | Toxicity compared to the control ([4]; PP-IX 0.69, 6.9, 69 mM (three concentrations tested)): nontoxic; also recorded: not toxic | Effect on genetic damage induced by CrO3 (48 h-larvae mwh+/+flr^3; PP-IX 0.69 mM): significant decrease of damage in four of the five concentrations of CrO3 tested; also recorded: significantly reduced the genetic damage induced by all CrO3 concentrations tested | Effect on genetic damage induced by CrO3 (48 h-larvae mwh+/+flr^3; PP-IX 6.9 mM): significantly decreased the frequency of damage induced by 2 and 2.5 mM of the mutagen | Effect on genetic damage induced by CrO3 (48 h-larvae mwh+/+flr^3; PP-IX 69 mM): only reduced the damage induced by 2.5 mM | Increase of catalase (CAT) activity (rats of the CF1 strain; after 2 h of administration): 30% | Lipid peroxidation (rats of the CF1 strain): induced lipid peroxidation | Superoxide dismutase (SOD) enzyme (rats of the CF1 strain): increased 24 h after administration
